ChEMBL document CHEMBL3414496, “Synthesis and biological evaluation of novel 2-heteroarylimino-1,3-thiazolidin-4-ones as potential anti-tumor agents” (Eur J Med Chem, 2015)
Activity calls are given as the source filed them. The rule behind the calls is not given here.

What was measured:
HT-29 [1] = experiment: Induction of ROS generation in human HT-29 cells at 2.5 uM after 3 hrs by DCF-DA staining based fluorescence assay; format: functional, cell-based
In short: (§1)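 HT29 cells treated two days after seeding, then loaded with 50 µM DCF-DA for 15 min at 37°C. Cells trypsinized, washed and resuspended in PBS, and 30 000 cells/sample read by flow cytometry (FL-1). Expressed as % of DMSO-treated cells; […] for 1 h served as positive control. Triplicates from three independent experiments.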

HT-29 [2] = experiment: Induction of redox status changes in human HT-29 cells assessed as ROS content in presence of 1 mM ascorbic acid by DCF-DA staining based fluorescence assay (reference value: 64.7 +/- 2.6%)
HT-29 [3] = experiment: Induction of HO1 expression in human HT-29 cells at 1.5 uM after 6 hrs by Western blotting method; format: functional
In short: (§2)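 HT29 whole-cell lysates in Hepes/KOH pH 7.5 with EDTA, KCl, NP40, DTT, protease inhibitors; 50 µg protein on 10–15% SDS-PAGE, nitrocellulose, overnight 4°C primary antibody (GCL 1:500, HO-1 1:1000), HRP secondary, chemiluminescence. Bands normalized to GAPDH (1:10 000), DMSO ratio set at 1.00; representative of three independent experiments.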

HT-29 [4] = experiment: Induction of GCL expression in human HT-29 cells at 1.5 uM after 2 hrs by Western blotting method; format: functional; in short: as §2
HT-29 [5] = experiment: Induction of GCL expression in human HT-29 cells at 1.5 uM after 6 hrs by Western blotting method; format: functional; in short: as §2
HT-29 [6] = experiment: Induction of HO1 expression in human HT-29 cells at 1.5 uM after 24 hrs by Western blotting method; format: functional; in short: as §2
HT-29 [7] = experiment: Induction of NQO1 expression in human HT-29 cells at 1.5 uM after 2 hrs by Western blotting method; format: functional
In short: (§3)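 Whole-cell lysates from treated HT29 cells in pH 7.5 Hepes/KOH buffer with EDTA, KCl, Igepal, DTT and protease inhibitors. 50 µg protein run on 10-15% SDS-PAGE and transferred to nitrocellulose. Probed overnight at 4°C with anti-HO-1 (1:1 000), anti-NQO1 (1:1 000) or anti-GCL (1:500), then HRP secondary for 45 min and chemiluminescence. Bands normalized to GAPDH (1:10 000), with the DMSO ratio set to 1.00. Representative of three experiments.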

HT-29 [8] = experiment: Induction of HO1 expression in human HT-29 cells at 1.5 uM after 4 hrs by Western blotting method; format: functional; in short: as §2
HT-29 [9] = experiment: Induction of GCL expression in human HT-29 cells at 1.5 uM after 4 hrs by Western blotting method; format: functional; in short: as §2
HT-29 [10] = experiment: Induction of GCL expression in human HT-29 cells at 1.5 uM after 24 hrs by Western blotting method; format: functional; in short: as §2
HT-29 [11] = experiment: Induction of NQO1 expression in human HT-29 cells at 1.5 uM after 24 hrs by Western blotting method; format: functional; in short: as §3
HT-29 [12] = experiment: Induction of NQO1 expression in human HT-29 cells at 10 uM after 24 hrs by Western blotting method; format: functional; in short: as §3
HT-29 [13] = experiment: Induction of HO1 expression in human HT-29 cells at 10 uM after 6 hrs by Western blotting method; format: functional; in short: as §2
HT-29 [14] = experiment: Induction of HO1 expression in human HT-29 cells at 10 uM after 2 hrs by Western blotting method; format: functional; in short: as §2
HT-29 [15] = experiment: Induction of GCL expression in human HT-29 cells at 10 uM after 2 hrs by Western blotting method; format: functional; in short: as §2
HT-29 [16] = experiment: Induction of GCL expression in human HT-29 cells at 10 uM after 6 hrs by Western blotting method; format: functional; in short: as §2
HT-29 [17] = experiment: Induction of GCL expression in human HT-29 cells at 10 uM after 4 hrs by Western blotting method; format: functional; in short: as §2
HT-29 [18] = experiment: Induction of NQO1 expression in human HT-29 cells at 10 uM after 6 hrs by Western blotting method; format: functional; in short: as §3
HT-29 [19] = experiment: Induction of HO1 expression in human HT-29 cells at 10 uM after 24 hrs by Western blotting method; format: functional; in short: as §2
HT-29 [20] = experiment: Induction of HO1 expression in human HT-29 cells at 10 uM after 4 hrs by Western blotting method; format: functional; in short: as §2
HT-29 [21] = experiment: Induction of HO1 expression in human HT-29 cells at 6.4 uM after 2 hrs by Western blotting method; format: functional; in short: as §2
HT-29 [22] = experiment: Induction of GCL expression in human HT-29 cells at 6.4 uM after 6 hrs by Western blotting method; format: functional; in short: as §2
HT-29 [23] = experiment: Induction of NQO1 expression in human HT-29 cells at 6.4 uM after 24 hrs by Western blotting method; format: functional; in short: as §3
HT-29 [24] = experiment: Induction of HO1 expression in human HT-29 cells at 6.4 uM after 6 hrs by Western blotting method; format: functional; in short: as §2
HT-29 [25] = experiment: Induction of GCL expression in human HT-29 cells at 6.4 uM after 4 hrs by Western blotting method; format: functional; in short: as §2
HT-29 [26] = experiment: Induction of GCL expression in human HT-29 cells at 6.4 uM after 24 hrs by Western blotting method; format: functional; in short: as §2
HT-29 [27] = experiment: Induction of HO1 expression in human HT-29 cells at 6.4 uM after 24 hrs by Western blotting method; format: functional; in short: as §2
HT-29 [28] = experiment: Induction of GCL expression in human HT-29 cells at 6.4 uM after 2 hrs by Western blotting method; format: functional; in short: as §2
HT-29 [29] = experiment: Induction of HO1 expression in human HT-29 cells at 3.8 uM after 6 hrs by Western blotting method; format: functional; in short: as §2
HT-29 [30] = experiment: Induction of HO1 expression in human HT-29 cells at 3.8 uM after 2 hrs by Western blotting method; format: functional; in short: as §2
HT-29 [31] = experiment: Induction of GCL expression in human HT-29 cells at 3.8 uM after 24 hrs by Western blotting method; format: functional; in short: as §2
HT-29 [32] = experiment: Induction of GCL expression in human HT-29 cells at 3.8 uM after 6 hrs by Western blotting method; format: functional; in short: as §2
HT-29 [33] = experiment: Induction of HO1 expression in human HT-29 cells at 3.8 uM after 24 hrs by Western blotting method; format: functional; in short: as §2
HT-29 [34] = experiment: Induction of NQO1 expression in human HT-29 cells at 3.8 uM after 2 hrs by Western blotting method; format: functional; in short: as §3
HT-29 [35] = experiment: Induction of GCL expression in human HT-29 cells at 3.8 uM after 4 hrs by Western blotting method; format: functional; in short: as §2
HT-29 [36] = experiment: Induction of NQO1 expression in human HT-29 cells at 3.8 uM after 6 hrs by Western blotting method; format: functional; in short: as §3
HT-29 [37] = experiment: Induction of NQO1 expression in human HT-29 cells at 3.8 uM after 4 hrs by Western blotting method; format: functional; in short: as §3
HT-29 [38] = experiment: Induction of HO1 expression in human HT-29 cells at 3.8 uM after 4 hrs by Western blotting method; format: functional; in short: as §2
HT-29 [39] = experiment: Induction of GCL expression in human HT-29 cells at 3.8 uM after 2 hrs by Western blotting method; format: functional; in short: as §2
HT-29 [40] = experiment: Induction of ROS generation in human HT-29 cells at 2.5 uM after 2 to 6 hrs by DCF-DA staining based fluorescence assay; format: functional, cell-based; in short: as §1

CN(C)c1ccc(/C=C2\S/C(=N\c3nc(-c4ccc(Cl)cc4)cs3)NC2=O)cc1
Activity (HT-29 [1]): Active
Activity (HT-29 [2]): 158.8%

CN(C)c1ccc(/C=C2\S/C(=N\c3csc(-c4ccc(Cl)cc4)c3)NC2=O)cc1
fold change (FC) (HT-29 [3]): 1
fold change (FC) (HT-29 [4]): 0.9
fold change (FC) (HT-29 [5]): 0.99
fold change (FC) (HT-29 [6]): 1
fold change (FC) (HT-29 [7]): 1.15
fold change (FC) (HT-29 [8]): 1
fold change (FC) (HT-29 [9]): 0.96
fold change (FC) (HT-29 [10]): 1.52
fold change (FC) (HT-29 [11]): 1.07

COc1ccc(/C=C2\S/C(=N\c3csc(-c4ccc(Cl)cc4)c3)NC2=O)cc1OC
fold change (FC) (HT-29 [12]): 0.9
fold change (FC) (HT-29 [13]): 1
fold change (FC) (HT-29 [14]): 1
fold change (FC) (HT-29 [15]): 0.96
fold change (FC) (HT-29 [16]): 1.16
fold change (FC) (HT-29 [17]): 1.16
fold change (FC) (HT-29 [18]): 1.23
fold change (FC) (HT-29 [19]): 1
fold change (FC) (HT-29 [20]): 1

Cc1ccc(/C=C2\S/C(=N\c3csc(-c4ccc(Cl)cc4)c3)NC2=O)cc1
fold change (FC) (HT-29 [21]): 1
fold change (FC) (HT-29 [22]): 2.25
fold change (FC) (HT-29 [23]): 1.6
fold change (FC) (HT-29 [24]): 1
fold change (FC) (HT-29 [25]): 2.54
fold change (FC) (HT-29 [26]): 0.97
fold change (FC) (HT-29 [27]): 1
fold change (FC) (HT-29 [28]): 1.93

COc1ccc(/C=C2\S/C(=N\c3csc(-c4ccc(Cl)cc4)c3)NC2=O)cc1
fold change (FC) (HT-29 [29]): 1
fold change (FC) (HT-29 [30]): 1
fold change (FC) (HT-29 [31]): 1.55
fold change (FC) (HT-29 [32]): 1.69
fold change (FC) (HT-29 [33]): 1
fold change (FC) (HT-29 [34]): 1.16
fold change (FC) (HT-29 [35]): 1.49
fold change (FC) (HT-29 [36]): 0.9
fold change (FC) (HT-29 [37]): 0.87
fold change (FC) (HT-29 [38]): 1
fold change (FC) (HT-29 [39]): 1.22

COc1ccc(/C=C2\S/C(=N\c3nc(-c4ccc(Cl)cc4)cs3)NC2=O)cc1
Activity (HT-29 [40]): inactive
